Measured values taken from ChEMBL document CHEMBL1125797, “Synthesis, characterization and myocardial uptake of cationic bis(arene)technetium(I) complexes” (J Med Chem, 1991).

What was measured:
Rattus norvegicus [1] = test: Biodistribution of compound in rat eye at 45 min after intravenous administration; assay type: ADME, organism-based; settings: in vivo, 0.75 h
In short: (§1)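 Time course in Sprague-Dawley rats after lateral tail-vein injection of the 99mTc complex in normal saline (~12.5 μCi/mL) at ~25 μCi/kg. Tissues were sampled at the stated times, washed with saline, blotted, weighed and γ-counted to give percent injected dose per g. Values are averages of male and female rats.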

Rattus norvegicus [2] = test: Biodistribution of compound in rat brain after 5 min of administration; assay type: ADME, organism-based; settings: in vivo
Rattus norvegicus [3] = test: Biodistribution of compound in rat heart at 90 min after intravenous administration; assay type: ADME, organism-based; settings: in vivo, 1.5 h; in short: as §1
Rattus norvegicus [4] = test: Biodistribution of compound in rat lungs at 180 min after intravenous administration; assay type: ADME, organism-based, Lung; settings: in vivo, 3 h
In short: (§2)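 Rats received the 99mTc complex in normal saline (~12.5 μCi/mL) by lateral tail vein injection at ~25 μCi/kg and were killed by cervical dislocation at the stated time. Tissues were washed with saline, blotted, weighed and γ-counted to give percent injected dose/g. Time-course values are averages of male and female rats.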

Rattus norvegicus [5] = test: Biodistribution of compound in rat blood at 180 min after intravenous administration; assay type: ADME, organism-based; settings: in vivo, 3 h; in short: as §1
Rattus norvegicus [6] = test: Biodistribution of compound in rat lungs at 45 min after intravenous administration; assay type: ADME, organism-based, Lung; settings: in vivo, 0.75 h; in short: as §2
Rattus norvegicus [7] = test: Biodistribution of compound in rat muscle at 180 min after intravenous administration; assay type: ADME, organism-based, Muscle tissue; settings: in vivo, 3 h; in short: as §2
Rattus norvegicus [8] = test: Biodistribution of compound in rat gonads at 180 min after intravenous administration; assay type: ADME, organism-based, Gonad; settings: in vivo, 3 h; in short: as §1
Rattus norvegicus [9] = test: Biodistribution of compound in rat blood at 5 min after intravenous administration; assay type: ADME, organism-based; settings: in vivo; in short: as §1
Rattus norvegicus [10] = test: Biodistribution of compound in rat bone at 360 min after intravenous administration; assay type: ADME, organism-based, Bone element; settings: in vivo, 6 h; in short: as §1
Rattus norvegicus [11] = test: Biodistribution of compound in rat blood at 360 min after intravenous administration; assay type: ADME, organism-based; settings: in vivo, 6 h; in short: as §1
Rattus norvegicus [12] = test: Biodistribution of compound in rat liver at 360 min after intravenous administration; assay type: ADME, organism-based; settings: in vivo, 6 h; in short: as §2
Rattus norvegicus [13] = test: Biodistribution of compound in rat gonads at 90 min after intravenous administration; assay type: ADME, organism-based, Gonad; settings: in vivo, 1.5 h; in short: as §1
Rattus norvegicus [14] = test: Biodistribution of compound in rat blood at 1440 min after intravenous administration; assay type: ADME, organism-based; settings: in vivo, 24 h; in short: as §1
Rattus norvegicus [15] = test: Biodistribution of compound in rat bone at 1440 min after intravenous administration; assay type: ADME, organism-based, Bone element; settings: in vivo, 24 h; in short: as §1
Rattus norvegicus [16] = test: Biodistribution of compound in rat heart at 45 min after intravenous administration; assay type: ADME, organism-based; settings: in vivo, 0.75 h; in short: as §1
Rattus norvegicus [17] = test: Biodistribution of compound in rat heart at 5 min after intravenous administration; assay type: ADME, organism-based; settings: in vivo; in short: as §1
Rattus norvegicus [18] = test: Biodistribution of compound in rat blood at 90 min after intravenous administration; assay type: ADME, organism-based; settings: in vivo, 1.5 h; in short: as §1
Rattus norvegicus [19] = test: Biodistribution of compound in rat feces at 360 min after intravenous administration; assay type: ADME, organism-based; settings: in vivo, 6 h
Rattus norvegicus [20] = test: Biodistribution of compound in rat bone marrow at 1440 min after intravenous administration; assay type: ADME, organism-based; settings: in vivo, 24 h; in short: as §1
Rattus norvegicus [21] = test: Biodistribution of compound in rat urine at 360 min after intravenous administration; assay type: ADME, organism-based; settings: in vivo, 6 h; in short: as §2
Rattus norvegicus [22] = test: Biodistribution of compound in rat bone marrow at 45 min after intravenous administration; assay type: ADME, organism-based; settings: in vivo, 0.75 h; in short: as §1
Rattus norvegicus [23] = test: Biodistribution of compound in rat bone at 5 min after intravenous administration; assay type: ADME, organism-based, Bone element; settings: in vivo; in short: as §1
Rattus norvegicus [24] = test: Biodistribution of compound in rat bone at 45 min after intravenous administration; assay type: ADME, organism-based, Bone element; settings: in vivo, 0.75 h; in short: as §1
Rattus norvegicus [25] = test: Biodistribution of compound in rat blood after 5 min of administration; assay type: ADME, organism-based; settings: in vivo
In short: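 Female Sprague-Dawley rats (150–200 g) received the 99mTc complex in normal saline (~12.5 μCi/mL) via a lateral tail vein at ~25 μCi/kg. They were killed by cervical dislocation 5 min after injection. Tissues were washed with saline, blotted, weighed and γ-counted, and the read-out was percent injected dose per g tissue.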

Rattus norvegicus [26] = test: Biodistribution of compound in rat liver at 45 min after intravenous administration; assay type: ADME, organism-based; settings: in vivo, 0.75 h; in short: as §2
Rattus norvegicus [27] = test: Biodistribution of compound in rat lungs at 5 min after intravenous administration; assay type: ADME, organism-based, Lung; settings: in vivo; in short: as §2
Rattus norvegicus [28] = test: Biodistribution of compound in rat bone marrow at 90 min after intravenous administration; assay type: ADME, organism-based; settings: in vivo, 1.5 h; in short: as §1
Rattus norvegicus [29] = test: Biodistribution of compound in rat heart at 180 min after intravenous administration; assay type: ADME, organism-based; settings: in vivo, 3 h; in short: as §1
Rattus norvegicus [30] = test: Biodistribution of compound in rat muscle at 45 min after intravenous administration; assay type: ADME, organism-based, Muscle tissue; settings: in vivo, 0.75 h; in short: as §2
Rattus norvegicus [31] = test: Biodistribution of compound in rat kidney at 90 min after intravenous administration; assay type: ADME, organism-based; settings: in vivo, 1.5 h; in short: as §1
Rattus norvegicus [32] = test: Biodistribution of compound in rat gonads at 1440 min after intravenous administration; assay type: ADME, organism-based, Gonad; settings: in vivo, 24 h; in short: as §1
[33] = Biodistribution of compound in rat muscle after 5 min of administration; assay type: ADME, organism-based, Muscle tissue; settings: in vivo; in short: as §2
Rattus norvegicus [34] = test: Biodistribution of compound in rat heart at 360 min after intravenous administration; assay type: ADME, organism-based; settings: in vivo, 6 h; in short: as §1
Rattus norvegicus [35] = test: Biodistribution of compound in rat bone marrow at 5 min after intravenous administration; assay type: ADME, organism-based; settings: in vivo; in short: as §1
Rattus norvegicus [36] = test: Biodistribution of compound in rat kidney at 180 min after intravenous administration; assay type: ADME, organism-based; settings: in vivo, 3 h; in short: as §1

Bis(1,3,5-trimethylbenzene)technetium showed a Dose/g (Rattus norvegicus [1]) of 0.028 % dose, a Dose/g (Rattus norvegicus [2]) of 0.1% and a Dose/g (Rattus norvegicus [3]) of 1.17 % dose. For the same substance, the Dose/g (Rattus norvegicus [4]) was 0.48 % dose/organ, the Dose/ml (Rattus norvegicus [5]) was 0.67 % dose and the Dose/g (Rattus norvegicus [6]) was 0.86 % dose/organ. The Dose/g (Rattus norvegicus [7]) was 30 % dose/organ, the Dose/g (Rattus norvegicus [8]) was 0.055 % dose and the Dose/ml (Rattus norvegicus [9]) was 2.67 % dose. The Dose/g (Rattus norvegicus [10]) was 1.3 % dose, the Dose/ml (Rattus norvegicus [11]) was 0.52 % dose and the Dose/g (Rattus norvegicus [12]) was 0.8 % dose/organ. For the same substance, the Dose/g (Rattus norvegicus [13]) was 0.067 % dose, the Dose/ml (Rattus norvegicus [14]) was 0.13 % dose and the Dose/g (Rattus norvegicus [15]) was 0.8 % dose/organ. For the same substance, the Dose/g (Rattus norvegicus [16]) was 1.2 % dose, the Dose/g (Rattus norvegicus [17]) was 1.37 % dose and the Dose/ml (Rattus norvegicus [18]) was 1.02 % dose. The Dose/g (Rattus norvegicus [19]) was 0.4 % dose, the Dose/g (Rattus norvegicus [20]) was 0.02 % dose/organ and the Dose/ml (Rattus norvegicus [21]) was 16 % dose. The Dose/g (Rattus norvegicus [22]) was 0.36 % dose/organ, the Dose/g (Rattus norvegicus [23]) was 3.5 % dose/organ and the Dose/g (Rattus norvegicus [24]) was 1.8 % dose/organ. It also gave a Dose/g (Rattus norvegicus [25]) of 0.096%, a Dose/g (Rattus norvegicus [26]) of 3.1 % dose and a Dose/g (Rattus norvegicus [27]) of 1.15 % dose/organ. The Dose/g (Rattus norvegicus [28]) was 0.13 % dose/organ, the Dose/g (Rattus norvegicus [29]) was 1 % dose and the Dose/g (Rattus norvegicus [30]) was 26 % dose/organ. It also gave a Dose/g (Rattus norvegicus [31]) of 2 % dose/organ, a Dose/g (Rattus norvegicus [32]) of 0.018 % dose and a Dose/g [33] of 0.35%. For the same substance, the Dose/g (Rattus norvegicus [34]) was 1.14 % dose, the Dose/g (Rattus norvegicus [35]) was 0.37 % dose/organ and the Dose/g (Rattus norvegicus [36]) was 1.9 % dose.
